Reference: PMC2800315 (Japanese Journal of Clinical Oncology, 2009)
Like-named read-outs stand apart in the source and are kept apart here.

Experiments:
advanced solid tumors = assay: Tumor response according to RECIST; assay type: in vivo, Japanese patients
Method in brief: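 Patients had ≥1 measurable lesion and took continuous once-daily oral dosing in 28-day cycles, continued until progression. Tumour assessed by RECIST every 2 months and at study end. Outcomes summarised descriptively.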

esophagogastric cancer = conditions: one esophagogastric cancer patient, daily dose of 5 mg; cited from earlier work
[1] = patients with advanced cancer, cited from earlier work; for AUCτ: mean
[2] = Safety and tolerability, adverse events; assay type: in vivo, Japanese patients
Method in brief: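 Open-label 3+3 dose escalation with daily oral dosing up to 10 mg/day in 28-day cycles. Adverse events monitored throughout and graded by NCI CTCAE v3.0, recorded until 28 days after stopping. DLT: grade ≥3 haematologic or non-haematologic event, or grade ≥3 lab abnormality, within the first 4 weeks and suspected drug-related. Antiemetic and anti-hyperlipidaemia therapy allowed.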

[3] = 2.5 mg/day (n = 3), G1/2, all courses
[4] = 2.5 mg/day (n = 3), G3/4, all courses
[5] = 5 mg/day (n = 3), G1/2, all courses
[6] = 5 mg/day (n = 3), G3/4, all courses
[7] = 10 mg/day (n = 3), G1/2, all courses
[8] = 10 mg/day (n = 3), G3/4, all courses
[9] = Total, all doses and grades, all courses
[10] = one patient with esophageal carcinoma, 10 mg/day, day 58

CO[C@H]1C[C@@H]2CC[C@@H](C)[C@@](O)(O2)C(=O)C(=O)N2CCCC[C@H]2C(=O)O[C@H]([C@H](C)C[C@@H]2CC[C@@H](OCCO)[C@H](OC)C2)CC(=O)[C@H](C)/C=C(\C)[C@@H](O)[C@@H](OC)C(=O)[C@H](C)C[C@H](C)/C=C/C=C/C=C/1C [RAD001, everolimus]
2: Number of patients with adverse event: Elevated ALT or AST [2, 3] | Number of patients with adverse event: Anorexia [2, 5] | Number of patients with adverse event: Diarrhea [2, 5] | Number of patients with adverse event: Leukopenia [2, 5] | Number of patients with adverse event: Thrombocytopenia [2, 5] | Number of patients with adverse event: Mucosal inflammation [2, 7] | Number of patients with adverse event: Diarrhea [2, 9] | Number of patients with adverse event: Elevated ALT or AST [2, 9] | Number of patients with adverse event: Fatigue [2, 9] | Number of patients with adverse event: Mucosal inflammation [2, 9] | Number of patients with adverse event: Nausea [2, 9] | Number of patients with adverse event: Stomatitis [2, 9] | Number of patients with adverse event: Weight decreased [2, 9]
33%: Leukopenia, all grades, patients ([2]; overall, nine patients)
partial response: Tumor response (esophagogastric cancer)
grade 2: Pneumonitis, grade ([2]; one patient with colon cancer, 5 mg/day, after 142 days of therapy)
32 ± 9 ng/mL: Cmax ([1]; daily dose 5 mg, mean ± SD)
56%: Thrombocytopenia, all grades, patients ([2]; overall, nine patients)
Grade 3: Hyperglycemia, grade ([2]; one patient with colorectal cancer, 10 mg/day, day 98) | Fatigue, grade [2, 10] | Stomatitis, grade [2, 10]
5: Number of patients with adverse event: Thrombocytopenia [2, 9]
> 4 months: Duration of partial response (advanced solid tumors; patient with gastric adenocarcinoma and liver metastases, 10 mg/day)
two of three: Patients with marked tumor shrinkage (advanced solid tumors; daily dose of 10 mg, esophageal and gastric cancer)
4: Number of patients with adverse event: Anorexia [2, 9] | Number of patients with adverse event: Rash [2, 9]
10 mg/day: Dosage recommended for further development ([2]; Japanese patients with advanced solid malignancies)
44%: Anorexia, all grades, patients ([2]; overall, nine patients) | Rash, all grades, patients ([2]; overall, nine patients)
not observed: Hyperlipidemia ([2]; all cohorts) | Dose-limiting toxicities (DLTs) ([2]; first cycle of treatment (28 days), 2.5, 5.0 or 10.0 mg/day)
3: Number of patients with adverse event: Rash [2, 7] | Number of patients with adverse event: Thrombocytopenia [2, 7] | Number of patients with adverse event: Leukopenia [2, 9]
238 ± 77 ng·h/mL: AUCτ ([1]; daily dose 5 mg)
0: Number of patients with adverse event: Anemia [2, 3] | Number of patients with adverse event: Diarrhea [2, 3] | Number of patients with adverse event: Fatigue [2, 3] | Number of patients with adverse event: Glucose tolerance impaired [2, 3] | Number of patients with adverse event: Hemorrhage [2, 3] | Number of patients with adverse event: Hyperglycemia [2, 3] | Number of patients with adverse event: Mucosal inflammation [2, 3] | Number of patients with adverse event: Pneumonitis [2, 3] | Number of patients with adverse event: Rash [2, 3] | Number of patients with adverse event: Thrombocytopenia [2, 3] | Number of patients with adverse event: Anemia [2, 4] | Number of patients with adverse event: Anorexia [2, 4] | Number of patients with adverse event: Diarrhea [2, 4] | Number of patients with adverse event: Elevated ALT or AST [2, 4] | Number of patients with adverse event: Fatigue [2, 4] | Number of patients with adverse event: Glucose tolerance impaired [2, 4] | Number of patients with adverse event: Hemorrhage [2, 4] | Number of patients with adverse event: Hyperglycemia [2, 4] | Number of patients with adverse event: Hypertension [2, 4] | Number of patients with adverse event: Leukopenia [2, 4] | Number of patients with adverse event: Mucosal inflammation [2, 4] | Number of patients with adverse event: Nausea [2, 4] | Number of patients with adverse event: Neutropenia [2, 4] | Number of patients with adverse event: Pneumonitis [2, 4] | Number of patients with adverse event: Rash [2, 4] | Number of patients with adverse event: Stomatitis [2, 4] | Number of patients with adverse event: Thrombocytopenia [2, 4] | Number of patients with adverse event: Weight decreased [2, 4] | Number of patients with adverse event: Anemia [2, 5] | Number of patients with adverse event: Elevated ALT or AST [2, 5] | Number of patients with adverse event: Hemorrhage [2, 5] | Number of patients with adverse event: Hyperglycemia [2, 5] | Number of patients with adverse event: Hypertension [2, 5] | Number of patients with adverse event: Mucosal inflammation [2, 5] | Number of patients with adverse event: Nausea [2, 5] | Number of patients with adverse event: Neutropenia [2, 5] | Number of patients with adverse event: Stomatitis [2, 5] | Number of patients with adverse event: Weight decreased [2, 5] | Number of patients with adverse event: Anemia [2, 6] | Number of patients with adverse event: Anorexia [2, 6] | Number of patients with adverse event: Diarrhea [2, 6] | Number of patients with adverse event: Elevated ALT or AST [2, 6] | Number of patients with adverse event: Fatigue [2, 6] | Number of patients with adverse event: Glucose tolerance impaired [2, 6] | Number of patients with adverse event: Hemorrhage [2, 6] | Number of patients with adverse event: Hyperglycemia [2, 6] | Number of patients with adverse event: Hypertension [2, 6] | Number of patients with adverse event: Leukopenia [2, 6] | Number of patients with adverse event: Mucosal inflammation [2, 6] | Number of patients with adverse event: Nausea [2, 6] | Number of patients with adverse event: Neutropenia [2, 6] | Number of patients with adverse event: Pneumonitis [2, 6] | Number of patients with adverse event: Rash [2, 6] | Number of patients with adverse event: Stomatitis [2, 6] | Number of patients with adverse event: Thrombocytopenia [2, 6] | Number of patients with adverse event: Weight decreased [2, 6] | Number of patients with adverse event: Diarrhea [2, 7] | Number of patients with adverse event: Elevated ALT or AST [2, 7] | Number of patients with adverse event: Fatigue [2, 7] | Number of patients with adverse event: Glucose tolerance impaired [2, 7] | Number of patients with adverse event: Hemorrhage [2, 7] | Number of patients with adverse event: Hyperglycemia [2, 7] | Number of patients with adverse event: Hypertension [2, 7] | Number of patients with adverse event: Leukopenia [2, 7] | Number of patients with adverse event: Neutropenia [2, 7] | Number of patients with adverse event: Pneumonitis [2, 7] | Number of patients with adverse event: Stomatitis [2, 7] | Number of patients with adverse event: Anemia [2, 8] | Number of patients with adverse event: Anorexia [2, 8] | Number of patients with adverse event: Diarrhea [2, 8] | Number of patients with adverse event: Elevated ALT or AST [2, 8] | Number of patients with adverse event: Glucose tolerance impaired [2, 8] | Number of patients with adverse event: Hypertension [2, 8] | Number of patients with adverse event: Leukopenia [2, 8] | Number of patients with adverse event: Mucosal inflammation [2, 8] | Number of patients with adverse event: Nausea [2, 8] | Number of patients with adverse event: Neutropenia [2, 8] | Number of patients with adverse event: Pneumonitis [2, 8] | Number of patients with adverse event: Rash [2, 8] | Number of patients with adverse event: Thrombocytopenia [2, 8] | Number of patients with adverse event: Weight decreased [2, 8]
514 ± 231 ng·h/mL: AUCτ ([1]; daily dose 10 mg)
1: Number of patients with adverse event: Anorexia [2, 3] | Number of patients with adverse event: Hypertension [2, 3] | Number of patients with adverse event: Leukopenia [2, 3] | Number of patients with adverse event: Nausea [2, 3] | Number of patients with adverse event: Neutropenia [2, 3] | Number of patients with adverse event: Stomatitis [2, 3] | Number of patients with adverse event: Weight decreased [2, 3] | Number of patients with adverse event: Fatigue [2, 5] | Number of patients with adverse event: Glucose tolerance impaired [2, 5] | Number of patients with adverse event: Pneumonitis [2, 5] | Number of patients with adverse event: Rash [2, 5] | Number of patients with adverse event: Anemia [2, 7] | Number of patients with adverse event: Anorexia [2, 7] | Number of patients with adverse event: Nausea [2, 7] | Number of patients with adverse event: Weight decreased [2, 7] | Number of patients with adverse event: Fatigue [2, 8] | Number of patients with adverse event: Hemorrhage [2, 8] | Number of patients with adverse event: Hyperglycemia [2, 8] | Number of patients with adverse event: Stomatitis [2, 8] | Number of patients with adverse event: Anemia [2, 9] | Number of patients with adverse event: Glucose tolerance impaired [2, 9] | Number of patients with adverse event: Hemorrhage [2, 9] | Number of patients with adverse event: Hyperglycemia [2, 9] | Number of patients with adverse event: Hypertension [2, 9] | Number of patients with adverse event: Neutropenia [2, 9] | Number of patients with adverse event: Pneumonitis [2, 9]
